Measurements: ChEMBL document CHEMBL3272242, “Sulfamylurea hypoglycemic agents. 6. High-potency derivatives” (J Med Chem, 1976)

Key:
Type in all cases: functional
Design in all cases: scale not given: the % may be the effect or the level left
Conditions in all cases: route intraperitoneal
Rattus norvegicus [1] = assay: Hypoglycemic activity in 18 to 24 hrs-fasted rat assessed as reduction in blood glucose at 5 mg/kg, ip measured after 1 hr relative to saline-treated control
Outline: (§1)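 Unanesthetized male Charles River rats (200–250 g), fasted 18–24 h, in groups of five or six. Single ip dose. Tail-vein blood drawn before dosing and 1 h after. Glucose measured by ferricyanide reduction micromethod on an autoanalyzer. Value is the percent fall in blood glucose at 1 h versus a saline-treated control group. Significance levels are p < 0.05, 0.01 and 0.001.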

Rattus norvegicus [2] = assay: Hypoglycemic activity in 18 to 24 hrs-fasted rat assessed as reduction in blood glucose at 15 mg/kg, ip measured after 1 hr relative to saline-treated control; outline: as §1
Rattus norvegicus [3] = assay: Hypoglycemic activity in 18 to 24 hrs-fasted rat assessed as reduction in blood glucose at 1 mg/kg, ip measured after 1 hr relative to saline-treated control; outline: as §1

SMILES | Activity (Rattus norvegicus [1]) | Activity (Rattus norvegicus [2]) | Activity (Rattus norvegicus [3])
O=C(NC1CCCCC1)NS(=O)(=O)N1CCC(CCNC(=O)c2ccc3ccccc3n2)CC1 | 11% | – | –
O=C(NC[C@@H]1C[C@@H]2C=C[C@@H]1C2)NS(=O)(=O)N1CCC(CCNC(=O)c2cnccc2Cl)CC1 (relative stereo) | – | 12% | –
O=C(NC1CCCCC1)NS(=O)(=O)N1CCC(CCNC(=O)c2csnn2)CC1 | 19% | – | –
O=C(NC[C@@H]1C[C@@H]2C=C[C@@H]1C2)NS(=O)(=O)N1CCC(CCNC(=O)C(F)(F)F)CC1 (relative stereo) | 22% | – | –
Cc1ncccc1C(=O)NCCC1CCN(S(=O)(=O)NC(=O)NC[C@@H]2C[C@@H]3C=C[C@@H]2C3)CC1.O (relative stereo) | 16% | – | –
COc1ncccc1C(=O)NCCC1CCN(S(=O)(=O)NC(=O)NC23CC4CC(CC(C4)C2)C3)CC1 | 25% | – | 12%
Cn1cc(C(=O)NCCC2CCN(S(=O)(=O)NC(=O)NC[C@@H]3C[C@@H]4CC[C@@H]3C4)CC2)c(=O)n(C)c1=O.O (relative stereo) | 22% | – | –
O=C(NC[C@@H]1C[C@@H]2C=C[C@@H]1C2)NS(=O)(=O)N1CCC(CCNC(=O)c2cc(Cl)ccn2)CC1 (relative stereo) | 32% | 46% | 16%
Cn1cccc(C(=O)NCCC2CCN(S(=O)(=O)NC(=O)NC[C@@H]3C[C@@H]4C=C[C@@H]3C4)CC2)c1=O (relative stereo) | – | 40% | 19%
O=C(NC1CCCCC1)NS(=O)(=O)N1CCC(CCNC(=O)c2cccc3cccnc23)CC1 | 37% | – | 29%
O=C(NC1CCCCC1)NS(=O)(=O)N1CCC(CCNC(=O)C2Oc3ccccc3O2)CC1 | 8% | – | –
CCCNC(=O)NS(=O)(=O)N1CCC(CCNC(=O)c2cc(C(F)(F)F)nn2C)CC1 | 11% | – | –
O=C(NC[C@@H]1C[C@@H]2CC[C@@H]1O2)NS(=O)(=O)N1CCC(CCNC(=O)c2cccc3c2OCCO3)CC1 (relative stereo) | 15% | 13% | –
O=C(NC[C@@H]1C[C@@H]2C=C[C@@H]1C2)NS(=O)(=O)N1CCC(CCNC(=O)c2cscn2)CC1 (relative stereo) | – | 37% | –
O=C(NC1CCCCC1)NS(=O)(=O)N1CCC(CCNC(=O)c2nsc3ccccc23)CC1 | – | 17% | –
O.O=C(NC[C@@H]1C[C@@H]2C=C[C@@H]1C2)NS(=O)(=O)N1CCC(CCNC(=O)c2cccc3cccnc23)CC1 (relative stereo) | 34% | – | 32%
COc1ncccc1C(=O)NCCC1CCN(S(=O)(=O)NC(=O)NC[C@H]2C[C@@H]3C=C[C@@H]2C3)CC1 (relative stereo) | 20% | – | –
CCCNC(=O)NS(=O)(=O)N1CCC(CCNC(=O)c2cccc3c2OCCO3)CC1 | – | 25% | –
CC(=O)NCCC1CCN(S(=O)(=O)NC(=O)NC[C@@H]2C[C@@H]3C=C[C@@H]2C3)CC1 (relative stereo) | 18% | 25% | –
Cc1cccc(C(=O)NCCC2CCN(S(=O)(=O)NC(=O)NC[C@@H]3C[C@@H]4C=C[C@@H]3C4)CC2)n1 (relative stereo) | 20% | – | –
CSc1ccc(C(F)(F)F)cc1C(=O)NCCC1CCN(S(=O)(=O)NC(=O)NC2CCCCC2)CC1 | – | 24% | –
O=C(NC[C@@H]1C[C@@H]2CC[C@@H]1O2)NS(=O)(=O)N1CCC(CCNC(=O)C2Oc3ccccc3O2)CC1 (relative stereo) | 15% | 38% | –
COc1ccc(C(=O)NCCC2CCN(S(=O)(=O)NC(=O)NC[C@@H]3C[C@@H]4C=C[C@@H]3C4)CC2)cn1 (relative stereo) | 11% | 32% | –
CC#N.O=C(NC[C@@H]1C[C@@H]2CC[C@@H]1O2)NS(=O)(=O)N1CCC(CCNC(=O)c2nc3ccccc3s2)CC1 (relative stereo) | – | 30% | –
COc1ccncc1C(=O)NCCC1CCN(S(=O)(=O)NC(=O)NC[C@@H]2C[C@@H]3C=C[C@@H]2C3)CC1 (relative stereo) | 14% | – | –
COc1ncccc1C(=O)NCCC1CCN(S(=O)(=O)NC(=O)NC[C@@H]2C[C@@H]3CC[C@@H]2O3)CC1 (relative stereo) | 34% | – | –
COc1ccc(Cl)cc1C(=O)NCCC1CCN(S(=O)(=O)NC(=O)NC2CCCCC2)CC1 | 25% | – | 39%
CCCCn1cc(C(=O)NCCC2CCN(S(=O)(=O)NC(=O)NC[C@@H]3C[C@@H]4C=C[C@@H]3C4)CC2)c(=O)n(CCCC)c1=O (relative stereo) | 12% | – | –
COc1ncccc1C(=O)NCCC1CCN(S(=O)(=O)NC(=O)NC[C@@H]2C[C@@H]3CC[C@@H]2C3)CC1 (relative stereo) | 35% | – | –
O.O=C(NC[C@@H]1C[C@@H]2C=C[C@@H]1C2)NS(=O)(=O)N1CCC(CCNC(=O)c2nc3ccccc3s2)CC1 (relative stereo) | 24% | 34% | 14%
